Assay results from ChEMBL document CHEMBL1134834, “Quinoxalinylethylpyridylthioureas (QXPTs) as potent non-nucleoside HIV-1 reverse transcriptase (RT) inhibitors. Further SAR studies and identification of a novel orally bioavailable hydrazine-based antiviral agent” (J Med Chem, 2001).
The source made the active and inactive calls. The rule behind the calls is not given here.

Key:
[1] = molecular target: T1, Human immunodeficiency virus type 1 reverse transcriptase (Human immunodeficiency virus 1, UniProt Q72547); experiment: Inhibition of HIV-1 wild-type RT
[2] = molecular target: Human immunodeficiency virus type 1 reverse transcriptase (Human immunodeficiency virus 1, UniProt Q72547, V106A); experiment: Inhibition of HIV-1 Mutant HIV-1 RT enzymes containing the single amino acid substitution V106A
[3] = molecular target: Human immunodeficiency virus type 1 reverse transcriptase (Human immunodeficiency virus 1, UniProt Q72547, Y181I); experiment: Inhibition of HIV-1 Mutant HIV-1 RT enzymes containing the single amino acid substitution Y181I
[4] = molecular target: Human immunodeficiency virus type 1 reverse transcriptase (Human immunodeficiency virus 1, UniProt Q72547, K103N); experiment: Inhibition of HIV-1 Mutant HIV-1 RT enzymes containing the single amino acid substitution K103N
[5] = molecular target: Human immunodeficiency virus type 1 reverse transcriptase (Human immunodeficiency virus 1, UniProt Q72547, Y188L); experiment: Inhibition of HIV-1 Mutant HIV-1 RT enzymes containing the single amino acid substitution Y188L
[6] = molecular target: T1, Human immunodeficiency virus type 1 reverse transcriptase; experiment: Inhibition of HIV-1 Mutant HIV-1 RT enzymes containing the single amino acid substitution […]
[7] = Selectivity index was determined in CEM-SS cells; assay type: functional
How it was run: (§1)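 CEM-SS T4 lymphocytes infected with wild-type HIV-1. Protection from virus-induced cell death is scored against an AZT-treated positive control run under identical conditions. […] SI = IC50/EC50.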

[8] = test system: CEM-SS; experiment: (§2) Concentration which results in 50% survival of uninfected untreated control CEM-SS cells (cytotoxicity of the compound); assay type: cell-based; settings: Homo sapiens
[9] = test system: CEM-SS; experiment: Concentration which produces a 50% survival of HIV-1 infected cells relative to uninfected control CEM-SS cells (in vitro anti-HIV activity); assay type: functional, cell-based; settings: Homo sapiens; how it was run: as §1
[10] = molecular target: Human immunodeficiency virus type 1 protease (Human immunodeficiency virus 1) (UniProt Q72874); experiment: Inhibition of HIV-1 Mutant HIV-1 RT enzymes containing the single amino acid substitution K103N; NA means Not active
How it was run: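 Template poly(rA)oligo(dT) 10:1 (0.3 µM 3′-OH ends) with 10 µM [3H]-dTTP, 37 °C. TCA-precipitable radioactivity counted. Ki from Lineweaver-Burk and Dixon plots, inhibitor 0.2-5 Ki, triplicate.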

[11] = species: Mus musculus; experiment: Cytotoxicity on NSO murine cell line (O.D.=0.125+/-0.015); assay type: functional; settings: read-out: TC50 (the source's name)
[12] = Cytotoxicity on normal human lymphocytes(HL) (O.D.=0.114+/-0.01); assay type: functional; settings: read-out: TC50 (the source's name)
[13] = test system: Daudi; experiment: Cytotoxicity on Daudi Human(DH) cell line (O.D.=0.129+/-0.018); assay type: functional; settings: read-out: TC50 (the source's name)
[14] = test system: CEM-SS; experiment: as §2; assay type: functional, cell-based; settings: Homo sapiens, read-out: IC50 (the source's name)
[15] = Selectivity index was determined in C8166 cells; assay type: functional
How it was run: (§3)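 C8166 CD4+ T-cell line (HTLV-I genome, only tat expressed) acutely infected with lymphocytotropic HIV-1 IIIB. […] Read-out is HIV-p24 antigen in supernatants. AZT positive control was run at the same time. SI = IC50/EC50.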

[16] = test system: C8166; experiment: (§4) Concentration which results in 50% survival of uninfected untreated control C8166 cells (cytotoxicity of the compound); assay type: functional, cell-based; settings: Homo sapiens
How it was run: (§5)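 Toxicity in uninfected C8166 cells by MTT reduction to formazan, read spectrophotometrically.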

[17] = test system: C8166; experiment: Synergistic antiviral activity of AZT (DDI) with the compound, against HIV-IIIB in C8166 cells; assay type: functional, cell-based; settings: Homo sapiens
How it was run: (§6)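 C8166 cells infected with HIV-IIIB and treated with compound combined with AZT (or DDI). Combination index calculated by the Chou-Talalay multiple drug effect analysis under both mutually exclusive and mutually nonexclusive assumptions.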

[18] = test system: NIH3T3; experiment: Cytotoxicity on 3T3 fibroblasts (3T3F) murine cell line (O.D.=0.131+/-0.014); assay type: functional; settings: Mus musculus, read-out: TC50 (the source's name)
[19] = test system: Human immunodeficiency virus 1; experiment: Concentration which produces a 50% survival of HIV-1 infected cells relative to uninfected control C8166 cells; assay type: functional, organism-based; settings: Human immunodeficiency virus 1, C8166
[20] = test system: C8166; experiment: Antiviral activity alone against HIV-IIIB in C8166 cells; assay type: functional, cell-based; settings: Homo sapiens; how it was run: as §3
[21] = test system: C8166; experiment: Synergistic antiviral activity with AZT (DDI), against HIV-IIIB in C8166 cells; assay type: functional, cell-based; settings: Homo sapiens; how it was run: as §6
[22] = test system: NIH3T3; experiment: Cytotoxicity against 3T3 fibroblasts (3T3F) murine cell line (O.D.=0.131+/-0.014); assay type: functional; settings: Mus musculus, read-out: TC50 (the source's name)
[23] = species: Mus musculus; experiment: Cytotoxicity against NSO murine cell line (O.D.=0.125+/-0.015); assay type: functional; settings: read-out: TC50 (the source's name)
[24] = test system: C8166; experiment: as §4; assay type: cell-based; settings: Homo sapiens; how it was run: as §5
[25] = Cytotoxicity against normal human lymphocytes(HL) (O.D.=0.114+/-0.01); settings: read-out: TC50 (the source's name)
[26] = test system: Daudi; experiment: Cytotoxicity against Daudi Human(DH) cell line (O.D.=0.129+/-0.018); assay type: functional; settings: read-out: TC50 (the source's name)
[27] = test system: Daudi; experiment: cytotoxicity on Daudi Human(DH) cell line (O.D.=0.129+/-0.018); assay type: functional; settings: read-out: TC50 (the source's name)
[28] = cytotoxicity on normal human lymphocytes(HL) (O.D.=0.114+/-0.01); assay type: functional; settings: read-out: TC50 (the source's name)
[29] = test system: Murine cell line; experiment: cytotoxicity on 3T3 fibroblasts (3T3F) murine cell line (O.D.=0.131+/-0.014); assay type: functional; settings: Mus musculus, read-out: TC50 (the source's name)
[30] = Selectivity index (IC50/EC50) was determined in C8166 cells; assay type: functional
[31] = Selectivity index (IC50/EC50) was determined in CEM-SS cells; assay type: functional
How it was run: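 CEM-SS (T4 lymphocyte) cells infected with wild-type HIV-1 were scored for protection from virus-induced cell death. […] SI = IC50/EC50. An AZT-treated positive control was run in parallel under identical conditions.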

[32] = species: Mus musculus; experiment: cytotoxicity on NSO murine cell line (O.D.=0.125+/-0.015); assay type: functional; settings: read-out: TC50 (the source's name)

## Cc1cc2nc(OCCNC(=S)Nc3ccc(Br)cn3)c3cccn3c2cc1C
[1]
  Ki: 220 nM
[2]
  Ki: 150 nM
[3]
  Ki: 660 nM
[4]
  Ki: 450 nM
[5]
  Ki: 1500 nM
[6]
  Ki: 500 nM

## O=c1c2cccn2c2c(F)cc(F)cc2n1CC/N=C(\S)Nc1ccc(Br)cn1
[7]
  SI: >23
[8]
  IC50: > 2000 nM
[9]
  EC50: 85 nM
[10]
  NA: inactive

## O=C(NNc1nc2ccccc2n2cccc12)c1ccccn1
[1]
  Ki: 4000 nM

## O=c1c2nccn2c2ccccc2n1CCNC(=S)Nc1ccc(Br)cn1
[1]
  Ki: 250 nM
[11]
  CC50: 680000 nM
[12]
  CC50: 670000 nM
[2]
  Ki: 350 nM
[13]
  CC50: 680000 nM
[7]
  SI: >150
[14]
  CC50: > 2000 nM
[15]
  SI: 275
[16]
  IC50: 88000 nM
[17]
  EC50: 66 nM
[3]
  Ki: 1400 nM
[18]
  CC50: 690000 nM
[4]
  Ki: 240 nM
[19]
  EC50: 320 nM
[20]
  EC50: 588 nM
[5]
  Ki: 5000 nM
[6]
  Ki: 1000 nM
[21]
  EC50: 460 nM
[9]
  EC50: 13 nM

## O=c1c2cccn2c2ccccc2n1CCNC(=S)Nc1ccc(Br)cn1
[1]
  Ki: 58 nM
[2]
  Ki: 112 nM
[22]
  CC50: 800000 nM
[3]
  Ki: 4000 nM
[23]
  CC50: 800000 nM
[24]
  IC50: 17000 nM
[25]
  CC50: 800000 nM
[4]
  Ki: 100 nM
[19]
  EC50: 380 nM
[5]
  Ki: 2500 nM
[6]
  Ki: 105 nM
[26]
  CC50: 800000 nM

## Cc1cn([C@H]2C[C@H](N=[N+]=[N-])[C@@H](CO)O2)c(=O)[nH]c1=O [ZIDOVUDINE]
[7]
  SI: 526
[15]
  SI: >250
[8]
  IC50: > 1000 nM
[24]
  IC50: > 100000 nM
[19]
  EC50: 400 nM

## S=C(NNc1nc2ccccc2n2cccc12)Nc1ccc(Br)cn1
[1]
  Ki: 1900 nM

## O=c1c2cccn2c2ccc(Cl)cc2n1CCNC(=S)Nc1ccc(Br)cn1
[27]
  CC50: 960000 nM
[28]
  CC50: 970000 nM
[1]
  Ki: 20 nM
[29]
  CC50: 980000 nM
[2]
  Ki: 20 nM
[14]
  CC50: > 2000 nM
[30]
  SI: 123
[16]
  IC50: 7000 nM
[31]
  SI: >1080
[3]
  Ki: 240 nM
[32]
  CC50: 970000 nM
[4]
  Ki: 150 nM
[19]
  EC50: 61 nM
[5]
  Ki: 900 nM
[6]
  Ki: 160 nM
[9]
  EC50: 1.8 nM
